Publication PMC9179932 (Nature chemical biology, 2022)

Assays:
XPNPEP3 [1] = biological target: T1, XPNPEP3 (Homo sapiens, UniProt Q9NQH7); assay: XPNPEP3 enzymatic assay; format: biochemical; settings: Supplementary Table 2
Method in brief: (§1)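 Enzymes are XPNPEP1 recombinant at 3.5 nM, or XPNPEP3 FLAG-immunoprecipitated after 48 h overexpression in HEK 293T. Each is treated with graded doses of test compound. H-Lys(abz)-Pro-Pro-pNA is added at 100 μM final, and fluorescence (ex/em 320/410 nm) is monitored for 30 min.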

prolidase (PEPD) = biological target: T2, prolidase (PEPD) (Homo sapiens, UniProt P12955); assay: Prolidase activity; format: biochemical; settings: dose-dependent
T2 sequence (P12955 1-493): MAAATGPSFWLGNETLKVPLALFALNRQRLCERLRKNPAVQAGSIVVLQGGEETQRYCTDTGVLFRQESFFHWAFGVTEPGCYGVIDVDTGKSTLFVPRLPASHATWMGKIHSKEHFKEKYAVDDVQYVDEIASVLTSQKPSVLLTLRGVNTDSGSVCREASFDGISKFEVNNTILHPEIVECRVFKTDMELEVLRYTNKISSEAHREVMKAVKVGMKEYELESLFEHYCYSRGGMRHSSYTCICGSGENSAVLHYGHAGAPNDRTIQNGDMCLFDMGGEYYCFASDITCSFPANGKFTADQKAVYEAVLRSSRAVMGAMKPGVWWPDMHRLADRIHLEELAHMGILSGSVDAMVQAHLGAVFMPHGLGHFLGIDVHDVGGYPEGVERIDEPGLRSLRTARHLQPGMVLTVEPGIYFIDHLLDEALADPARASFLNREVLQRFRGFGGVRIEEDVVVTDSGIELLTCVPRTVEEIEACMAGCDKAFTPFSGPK
Method in brief: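 THP-1 lysates are normalised to 5 mg ml−1 and incubated with Ala-Pro dipeptide (40 μM final) and test compound at varying doses. Released alanine is quantified as increasing resorufin fluorescence (535/587 nm) at 25 °C using an L-alanine detection kit.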

recombinant DPP9 = recombinant DPP9 (Homo sapiens, UniProt Q86TI2); assay: AP-AMC-based DPP9 substrate assay; format: biochemical; settings: Supplementary Table 1
recombinant DPP9, sequence (Q86TI2 whole entry, species assumed): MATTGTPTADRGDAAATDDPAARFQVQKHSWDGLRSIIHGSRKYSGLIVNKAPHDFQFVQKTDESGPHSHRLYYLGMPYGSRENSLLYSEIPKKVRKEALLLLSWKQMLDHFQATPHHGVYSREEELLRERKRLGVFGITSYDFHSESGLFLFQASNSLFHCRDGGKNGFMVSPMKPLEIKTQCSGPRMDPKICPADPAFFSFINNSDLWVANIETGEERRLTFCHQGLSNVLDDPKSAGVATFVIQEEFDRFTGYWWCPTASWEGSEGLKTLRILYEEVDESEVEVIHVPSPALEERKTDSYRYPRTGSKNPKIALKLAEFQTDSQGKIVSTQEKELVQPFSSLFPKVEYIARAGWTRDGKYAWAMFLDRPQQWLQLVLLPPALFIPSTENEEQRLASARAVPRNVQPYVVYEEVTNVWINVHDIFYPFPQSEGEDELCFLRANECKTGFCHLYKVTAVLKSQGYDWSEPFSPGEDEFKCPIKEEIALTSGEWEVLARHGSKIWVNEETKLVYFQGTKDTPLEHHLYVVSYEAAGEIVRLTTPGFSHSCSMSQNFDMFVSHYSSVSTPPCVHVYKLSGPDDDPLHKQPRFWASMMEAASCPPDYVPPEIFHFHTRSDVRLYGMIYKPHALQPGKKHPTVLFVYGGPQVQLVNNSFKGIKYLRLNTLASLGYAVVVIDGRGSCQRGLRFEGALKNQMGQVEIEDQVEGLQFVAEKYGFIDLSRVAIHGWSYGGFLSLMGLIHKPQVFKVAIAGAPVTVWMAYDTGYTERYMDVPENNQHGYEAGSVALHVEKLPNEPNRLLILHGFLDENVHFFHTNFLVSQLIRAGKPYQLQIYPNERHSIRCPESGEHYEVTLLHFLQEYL
Method in brief: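 Recombinant DPP9 (1 nM) is dispensed into 384-well plates and test compound is added by pintool over a concentration series. Reaction starts with 25 μM AP-AMC. Cleavage is read as rising fluorescence (ex/em 380/460 nm) at 25 °C for 30 min.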

PEPD [2] = biological target: T3, PEPD (Homo sapiens, UniProt P12955); assay: CETSA in HEK 293T lysates; format: binding; settings: 10 μM
T3 sequence (P12955 1-493): T2 sequence (P12955 1-493)
Method in brief: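 HEK 293T cells are sonicated and cleared at 10,000g for 10 min. Clarified lysate is incubated with test compound (10 μM) for 30 min, then heated for 30 min at a temperature series. Aggregates are pelleted at 18,000g for 20 min, and the soluble supernatant is immunoblotted for the target.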

PEPD [3] = biological target: T3, PEPD; assay: CETSA in THP-1 cell lysates; format: binding; settings: 0.5, 5 μM
Method in brief: (§2)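 THP-1 (Cas9) cell lysate is made by sonication and cleared at 10,000g for 10 min. It is exposed to test compound (0.5 or 5 μM) for 30 min, then heated 30 min at 40.6, 50.8, 60.1 or 70.9 °C. After spinning at 18,000g for 20 min, the soluble fraction is immunoblotted.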

PEPD [4] = biological target: T3, PEPD; assay: PEPD assay; format: biochemical
Method in brief: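 His-tagged human PEPD is expressed in E. coli Rosetta DE3 (IPTG, 4 h, 37 °C) and purified on TALON resin. Enzyme at 50 nM is mixed with Ala-Pro (40 μM final) and test compound. Liberated alanine is measured fluorometrically (resorufin, ex/em 535/587 nm) at 25 °C with an L-alanine assay kit.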

XPNPEP1 [5] = biological target: T4, XPNPEP1 (Homo sapiens, UniProt Q9NQW7); assay: XPNPEP1 enzymatic assay; format: biochemical; settings: Supplementary Table 2
Method in brief: as §1
Target sequence in this assay (Q9NQW7 whole entry, species assumed): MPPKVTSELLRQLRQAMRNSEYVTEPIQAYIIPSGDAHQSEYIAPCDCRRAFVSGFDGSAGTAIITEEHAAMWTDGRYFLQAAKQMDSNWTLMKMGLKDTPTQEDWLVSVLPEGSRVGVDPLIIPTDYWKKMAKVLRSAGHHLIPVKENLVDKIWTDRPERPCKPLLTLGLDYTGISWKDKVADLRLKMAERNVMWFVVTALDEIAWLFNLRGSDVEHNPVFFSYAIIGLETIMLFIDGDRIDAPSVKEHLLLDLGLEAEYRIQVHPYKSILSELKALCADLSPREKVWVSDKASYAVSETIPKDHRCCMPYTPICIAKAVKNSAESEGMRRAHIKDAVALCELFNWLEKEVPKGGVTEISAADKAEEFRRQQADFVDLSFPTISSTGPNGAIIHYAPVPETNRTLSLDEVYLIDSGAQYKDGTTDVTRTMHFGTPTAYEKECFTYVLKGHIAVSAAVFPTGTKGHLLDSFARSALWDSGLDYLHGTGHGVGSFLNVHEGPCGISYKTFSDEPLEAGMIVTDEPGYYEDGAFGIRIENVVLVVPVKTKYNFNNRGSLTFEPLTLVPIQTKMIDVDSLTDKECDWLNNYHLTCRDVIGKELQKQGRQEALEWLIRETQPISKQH

XPNPEP1 [6] = biological target: T4, XPNPEP1; assay: CETSA in THP-1 cell lysates; format: binding; settings: 0.5, 5 μM
Method in brief: as §2
Target sequence in this assay (Q9NQW7 whole entry): as the sequence (Q9NQW7 whole entry, species assumed) above

XPNPEP3 [7] = biological target: T1, XPNPEP3; assay: CETSA in THP-1 cell lysates; format: binding
Method in brief: as §2

MV4;11 cells = assay: MV4; format: cell-based; settings: 24 h, CTG
[8] = tested on: bestatin-sensitive aminopeptidases; assay: Recombinant aminopeptidase AMC reporter assays; format: biochemical; settings: Supplementary Table 1
Method in brief: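 Recombinant enzymes are incubated with test compound over a concentration range, then AMC substrate is added. Enzyme and substrate pairs: RNPEP 1.4 nM with 200 μM R-AMC; DPP3 0.6 nM with 100 μM RR-AMC; LTA4H 114.3 nM with 400 μM R-AMC; NPEPPS 1 nM with 10 μM L-AMC; ANPEP 1.2 nM with 100 μM A-AMC. Fluorescence (380/460 nm) is recorded at 25 °C for 30 min.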

NLRP1–DPP9 interaction = NLRP1–DPP9 interaction (Homo sapiens, UniProt Q86TI2); assay: DPP9 displacement from FLAG-NLRP1 on anti-FLAG beads; format: binding; settings: VbP 10 μM; VP dipeptide 0.5, 5 mM; CQ31, CQ04 10 μM
NLRP1–DPP9 interaction, sequence (Q86TI2 whole entry): as the sequence (Q86TI2 whole entry, species assumed) above

NPEPPS = NPEPPS (Homo sapiens, UniProt P55786); assay: CETSA in HEK 293T lysates; format: binding; settings: 10 μM
NPEPPS, sequence (P55786 whole entry): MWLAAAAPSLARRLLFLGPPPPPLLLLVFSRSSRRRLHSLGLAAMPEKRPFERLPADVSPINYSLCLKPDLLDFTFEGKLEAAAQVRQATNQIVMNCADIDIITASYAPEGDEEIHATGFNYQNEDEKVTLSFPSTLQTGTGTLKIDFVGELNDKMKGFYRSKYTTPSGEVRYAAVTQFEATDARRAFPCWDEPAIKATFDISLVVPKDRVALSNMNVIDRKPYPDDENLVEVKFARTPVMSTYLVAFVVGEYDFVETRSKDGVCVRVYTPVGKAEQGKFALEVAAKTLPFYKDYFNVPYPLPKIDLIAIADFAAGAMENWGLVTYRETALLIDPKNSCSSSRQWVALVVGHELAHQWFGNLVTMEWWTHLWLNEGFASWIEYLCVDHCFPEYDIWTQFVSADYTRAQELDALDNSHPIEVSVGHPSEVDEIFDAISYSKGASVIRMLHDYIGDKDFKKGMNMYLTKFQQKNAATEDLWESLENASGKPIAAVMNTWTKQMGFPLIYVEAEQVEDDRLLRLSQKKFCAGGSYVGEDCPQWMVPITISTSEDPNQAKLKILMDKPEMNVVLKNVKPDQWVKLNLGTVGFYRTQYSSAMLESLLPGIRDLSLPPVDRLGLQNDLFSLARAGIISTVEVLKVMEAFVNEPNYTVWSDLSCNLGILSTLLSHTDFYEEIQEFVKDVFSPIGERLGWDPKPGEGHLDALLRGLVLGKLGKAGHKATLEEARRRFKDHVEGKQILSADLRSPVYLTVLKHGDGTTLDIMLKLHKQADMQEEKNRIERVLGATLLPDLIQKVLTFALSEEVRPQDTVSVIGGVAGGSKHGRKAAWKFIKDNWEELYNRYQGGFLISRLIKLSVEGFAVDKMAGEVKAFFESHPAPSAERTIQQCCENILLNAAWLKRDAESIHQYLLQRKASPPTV
Method in brief: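 HEK 293T cells homogenised by sonication; debris cleared at 10,000g for 10 min. Clarified lysate incubated 30 min with test compound, then heated 30 min at a series of set temperatures between 38.7 and 70.9 °C. Aggregates pelleted at 18,000g for 20 min; soluble target in supernatant detected by immunoblotting.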

With `CC(C)C[C@@H](N)C(O)C(=O)N1CCC[C@H]1C(=O)O` (stereo partly drawn) [CQ04, (2S,3R)-3-amino-2-hydroxy-5-methyl-hexanoyl-proline] the “inhibition of XPNPEP3 in an enzymatic assay” value (XPNPEP3 [1]) was “inhibited XPNPEP3”, the “prolidase activity (Ala-Pro dipeptide cleavage) in THP-1 cell lysates” value (prolidase (PEPD)) was “completely blocked prolidase activity” and the “direct DPP9 (DPP8/9) inhibition” value (recombinant DPP9) was “did not inhibit”. The “thermal stabilization of PEPD” value (PEPD [2]) was “stabilized PEPD”, the “thermal stabilization of PEPD” value (PEPD [3]) was “stabilize both PEPD and XPNPEP1” and the IC50 (PEPD [4]) was 0.16 µM. For the same compound, the “inhibition of XPNPEP1 enzymatic activity” value (XPNPEP1 [5]) was “inhibits XPNPEP1 enzymatic activity”, the “thermal stabilization of XPNPEP1” value (XPNPEP1 [6]) was “stabilize both PEPD and XPNPEP1” and the “thermal stabilization of XPNPEP3” value (XPNPEP3 [7]) was “slightly stabilized XPNPEP3”. The “cytotoxicity in CASP1−/− MV4;11 cells” value (MV4;11 cells; CASP1−/−) was “not cytotoxic”, the “cytotoxicity in WT MV4;11 cells” value (MV4;11 cells; WT) was “not cytotoxic” and the “inhibition of bestatin-sensitive aminopeptidases” value [8] was “did not inhibit”. For the same compound, the “disruption of NLRP1–DPP9 interaction (DPP9 elution)” value (NLRP1–DPP9 interaction) was “had no impact on the NLRP1 ternary complex” and the “thermal stabilization of NPEPPS” value (NPEPPS) was “nor the bestatin-sensitive aminopeptidase NPEPPS”.
